Measurements: ChEMBL document CHEMBL2029266, “Discovery and evaluation of selective N-type calcium channel blockers: 6-unsubstituted-1,4-dihydropyridine-5-carboxylic acid derivatives” (Bioorg Med Chem Lett, 2012)
pIC50: −log10 of the molar value.

Experiments:
[1] = molecular target: Voltage-dependent N-type calcium channel subunit alpha-1B (Homo sapiens, UniProt Q00975); test: Inhibition of N-type voltage-dependent calcium channel CaV2.2 in human IMR32 cells assessed as inhibition of KCl-induced increase in intracellular calcium concentration preincubated for 4 to 5 mins before KCl challenge; type: cell-based, IMR-32
Voltage-dependent N-type calcium channel subunit alpha-1B, sequence (Q00975 whole entry): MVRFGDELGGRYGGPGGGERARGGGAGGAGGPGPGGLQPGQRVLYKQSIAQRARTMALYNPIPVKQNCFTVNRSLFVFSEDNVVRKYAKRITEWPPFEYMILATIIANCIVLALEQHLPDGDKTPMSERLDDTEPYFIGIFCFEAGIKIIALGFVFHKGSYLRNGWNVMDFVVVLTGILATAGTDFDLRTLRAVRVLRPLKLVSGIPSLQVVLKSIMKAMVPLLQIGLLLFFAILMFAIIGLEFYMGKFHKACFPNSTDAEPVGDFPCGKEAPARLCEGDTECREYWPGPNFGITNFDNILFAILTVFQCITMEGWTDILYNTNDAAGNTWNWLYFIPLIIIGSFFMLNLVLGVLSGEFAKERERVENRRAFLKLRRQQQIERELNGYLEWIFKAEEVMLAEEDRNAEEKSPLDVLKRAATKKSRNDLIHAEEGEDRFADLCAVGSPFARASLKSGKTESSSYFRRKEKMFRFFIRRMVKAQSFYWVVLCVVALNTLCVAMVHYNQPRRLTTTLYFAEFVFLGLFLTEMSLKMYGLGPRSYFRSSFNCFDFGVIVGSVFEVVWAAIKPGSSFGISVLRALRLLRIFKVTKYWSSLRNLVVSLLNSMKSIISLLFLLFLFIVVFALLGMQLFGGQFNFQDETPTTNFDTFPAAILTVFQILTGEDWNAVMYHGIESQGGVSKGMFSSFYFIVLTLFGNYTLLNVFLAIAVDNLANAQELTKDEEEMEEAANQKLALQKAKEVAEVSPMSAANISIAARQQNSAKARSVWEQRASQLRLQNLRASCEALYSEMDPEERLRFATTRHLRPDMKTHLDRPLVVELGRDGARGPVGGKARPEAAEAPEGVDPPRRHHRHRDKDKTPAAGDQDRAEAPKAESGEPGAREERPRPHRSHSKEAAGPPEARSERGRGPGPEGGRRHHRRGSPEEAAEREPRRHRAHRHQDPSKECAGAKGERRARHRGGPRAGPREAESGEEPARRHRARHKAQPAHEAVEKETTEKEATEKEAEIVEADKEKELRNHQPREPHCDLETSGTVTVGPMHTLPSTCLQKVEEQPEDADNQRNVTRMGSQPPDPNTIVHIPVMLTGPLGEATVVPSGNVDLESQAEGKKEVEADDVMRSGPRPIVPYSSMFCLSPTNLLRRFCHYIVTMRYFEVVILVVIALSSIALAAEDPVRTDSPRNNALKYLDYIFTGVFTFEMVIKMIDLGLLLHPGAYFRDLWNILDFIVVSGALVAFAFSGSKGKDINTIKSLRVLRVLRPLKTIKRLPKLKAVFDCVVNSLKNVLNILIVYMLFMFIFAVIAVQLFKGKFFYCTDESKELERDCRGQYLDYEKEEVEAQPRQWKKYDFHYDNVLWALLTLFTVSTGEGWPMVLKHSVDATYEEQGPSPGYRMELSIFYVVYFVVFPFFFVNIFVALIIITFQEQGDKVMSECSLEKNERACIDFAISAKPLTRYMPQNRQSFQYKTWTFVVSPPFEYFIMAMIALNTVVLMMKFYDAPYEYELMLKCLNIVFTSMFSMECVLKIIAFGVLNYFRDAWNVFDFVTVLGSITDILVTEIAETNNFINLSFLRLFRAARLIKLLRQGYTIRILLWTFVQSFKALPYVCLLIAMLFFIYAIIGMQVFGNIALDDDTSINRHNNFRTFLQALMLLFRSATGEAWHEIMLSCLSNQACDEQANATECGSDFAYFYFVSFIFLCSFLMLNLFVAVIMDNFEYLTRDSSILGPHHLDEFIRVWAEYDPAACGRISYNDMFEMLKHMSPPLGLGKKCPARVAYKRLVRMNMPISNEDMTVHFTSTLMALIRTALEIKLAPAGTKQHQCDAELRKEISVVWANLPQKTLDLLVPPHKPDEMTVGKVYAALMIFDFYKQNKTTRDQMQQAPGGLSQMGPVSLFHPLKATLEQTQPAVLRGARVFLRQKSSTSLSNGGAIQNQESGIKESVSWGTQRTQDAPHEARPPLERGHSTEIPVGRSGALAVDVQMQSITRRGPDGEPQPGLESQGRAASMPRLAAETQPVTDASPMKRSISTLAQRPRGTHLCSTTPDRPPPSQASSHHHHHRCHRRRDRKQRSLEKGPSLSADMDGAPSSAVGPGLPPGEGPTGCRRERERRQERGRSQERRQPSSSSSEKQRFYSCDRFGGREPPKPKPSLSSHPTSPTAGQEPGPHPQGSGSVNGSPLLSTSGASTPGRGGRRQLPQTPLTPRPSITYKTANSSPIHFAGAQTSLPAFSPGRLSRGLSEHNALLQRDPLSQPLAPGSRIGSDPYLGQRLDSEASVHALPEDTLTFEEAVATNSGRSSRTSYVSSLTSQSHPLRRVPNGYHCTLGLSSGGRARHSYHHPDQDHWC
Summary of the method: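 IMR-32 cells on poly-L-lysine/collagen dishes, differentiated with 1 mM dibutyl-cAMP and 2.5 µM bromodeoxyuridine for 10–14 days. Loaded with 2.5 µM fura-2/AM, 37 °C, 30 min. HEPES recording medium with 1 µM nifedipine throughout. Calcium rise evoked by 60 mM KCl for 6 s, repeated every 5 min. Compound at 0.1, 1 or 10 µM; IC50 from ≥2 independent experiments.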

[2] = molecular target: L-type voltage-dependent calcium channel (Rattus norvegicus, UniProt P22002+P27732+Q02485); test: (§1) Inhibition of L-type voltage-dependent calcium channel in Sprague-Dawley rat aorta at 10 uM by Magnus method; type: tissue-based; conditions: Sprague-Dawley, isolated rat aorta
Summary of the method: (§2)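 Rat aortic ring in organ bath, Tyrode's solution pH 7.4, 37 °C, 95% O2/5% CO2. Equilibrated 1 h at 2 g resting tension. Then exposed to high-K+ Tyrode (50 mM KCl replacing NaCl) and to normal Tyrode, 45 min each. Activity reported as inhibition or IC50.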

[3] = molecular target: T1, Voltage-gated L-type calcium channel (Rattus norvegicus, UniProt P22002+Q02485+P27732); test: Inhibition of L-type voltage-dependent calcium channel in Sprague-Dawley rat aorta by Magnus method; type: tissue-based; summary of the method: as §2
[4] = molecular target: T1, Voltage-gated L-type calcium channel; test: as §1; type: tissue-based; conditions: 10 µM; summary of the method: as §2
[5] = tested on: Rattus norvegicus; test: Analgesic activity in Sprague-Dawley rat assessed as inhibition of formalin-induced pain at 3 mg/kg, po; type: functional
Summary of the method: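 Rats received formalin by footpad injection, and phase II pain responses were scored. Compound given orally. Inhibition is expressed as % versus the control group, n = 5.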

[6] = tested on: Rattus norvegicus; test: Analgesic activity in Sprague-Dawley rat assessed as inhibition of formalin-induced pain at 100 mg/kg, po; type: functional
Summary of the method: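 Formalin injected into the rat footpad; phase II pain responses scored after oral dosing. Read-out is % inhibition relative to the control group, n = 3 animals at this dose.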

Compound | pIC50 [1] | inhibition at 10 µM [2] [%] | other results
COC(OC)C1=C(C(=O)OC/C=C/c2ccccc2)C(c2cccc(Cl)c2)C(C(=O)O)=CN1 (centres undefined) | 5.96 | 44 | 
COC(OC)C1=C(C(=O)OC/C=C/c2ccccc2)C(c2ccc(Cl)cc2)C(C(=O)O)=CN1 (centres undefined) | 5.96 | 7.9 | 
COC(OC)C1=C(C(=O)OC/C=C/c2ccccc2)C(c2cc(Cl)cc(Cl)c2)C(C(=O)O)=CN1 (centres undefined) | 6.00 | 4 | 
COC(OC)C1=C(C(=O)OC/C=C/c2ccccc2)C(c2ccc(Cl)c(Cl)c2)C(C(=O)O)=CN1 (centres undefined) | 6.28 | 31 | 
COc1ccc(C2C(C(=O)O)=CNC(C(OC)OC)=C2C(=O)OC/C=C/c2ccccc2)cc1Cl (centres undefined) | 5.82 | 26 | 
COc1c(Cl)cc(C2C(C(=O)O)=CNC(C(OC)OC)=C2C(=O)OC/C=C/c2ccccc2)cc1Cl (centres undefined) | 5.92 | 20 | 
COC(OC)C1=C(C(=O)OC/C=C/c2ccccc2)C(c2cccc(C(F)(F)F)c2)C(C(=O)O)=CN1 (centres undefined) | 5.96 | 17 | 
O=C(O)C1=CNC=C(C(=O)OC/C=C/c2ccccc2)C1c1cccc(Cl)c1 (centres undefined) | 5.80 |  | IC50 [3]: 9100 nM
O=C(O)C1=CNC=C(C(=O)OC/C=C/c2ccccc2)C1c1ccc(Cl)cc1 (centres undefined) | 5.92 | 16 | 
O=C(O)C1=CNC=C(C(=O)OC/C=C/c2ccccc2)C1c1ccc(Cl)c(Cl)c1 (centres undefined) | 6.12 | 41 | 
O=C(O)C1=CNC=C(C(=O)OC/C=C/c2ccccc2)C1c1cccc(C(F)(F)F)c1 (centres undefined) | 5.92 | 40 | 
COc1ccc(C2C(C(=O)O)=CNC=C2C(=O)OC/C=C/c2ccccc2)cc1Cl (centres undefined) | 5.89 | 15 | 
COC(OC)C1=C(C(=O)OC/C=C/c2ccccc2)C(c2cccc(Cl)c2)C(C(=O)O)=C(C)N1 (centres undefined) | 5.52 |  | 
COc1c(Cl)cc(C2C(C(=O)O)=CNC=C2C(=O)OC/C=C/c2ccccc2)cc1Cl (single isomer, unassigned; (+)) | 6.14 |  | inhibition (INH) [4]: 6.5%; IC50 [3]: 44000 nM; inhibition in vivo at 3 mg/kg [5]: 35%
COc1c(Cl)cc(C2C(C(=O)O)=CNC=C2C(=O)OC/C=C/c2ccccc2)cc1Cl (stereo in doubt; 3f) | 6.24 |  | inhibition (INH) [4]: 19%
COc1c(Cl)cc(C2C(C(=O)O)=CNC=C2C(=O)OC/C=C/c2ccccc2)cc1Cl (stereo in doubt; (-)-3f) | 6.08 |  | inhibition (INH) [4]: 28%
NCC1(CC(=O)O)CCCCC1 [GABAPENTIN] |  |  | inhibition in vivo at 100 mg/kg [6]: 33%
